# Compound activity from PubChem.
# Only some compounds are listed: those with a hit (about 5.2% of all), similar ones and a draw of the others.
# ZTA DNA inh: ZTA (EBV) inhibition in EBNA-1 counter-screen | ZTA-DNA binding, fluorescence polarization | inhibition, % at 11 µM | 320,000 tested, 0.15% active | AID 2234; in the data active = inhibition above about 33%
# Target sequence (P03206 whole entry, looked up): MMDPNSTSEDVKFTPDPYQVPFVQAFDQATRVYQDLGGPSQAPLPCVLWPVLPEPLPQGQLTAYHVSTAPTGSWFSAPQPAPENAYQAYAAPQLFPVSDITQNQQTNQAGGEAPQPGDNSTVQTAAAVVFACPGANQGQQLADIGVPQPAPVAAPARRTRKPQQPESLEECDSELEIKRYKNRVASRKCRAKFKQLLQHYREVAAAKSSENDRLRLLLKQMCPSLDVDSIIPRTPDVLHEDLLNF
# EBNA-1 inh: EBNA-1 DNA-binding inhibitors, primary screen, biochemical, fluorescence polarization; inhibition, % at 14.8 µM; 300,000 tested, 0.34% active; AID 1950, 2009; in the data active = inhibition above about 28%
# ALR H2O2 inh: inhibitors of human ALR sulfhydryl oxidase, primary screen, biochemical, H2O2 detection, HRP-luminol luminescence, single point. FAD-linked sulfhydryl oxidase ALR (Homo sapiens), P55789. purified ALR, DTT oxidation. inhibition, % (concentration not given with the values). 290,000 tested, 3.8% active. AID 485317, 2010;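 active = mean replicate inhibition above about 79%, with every replicate also reaching it, limit read from the data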
# Target sequence (P55789 whole entry, looked up): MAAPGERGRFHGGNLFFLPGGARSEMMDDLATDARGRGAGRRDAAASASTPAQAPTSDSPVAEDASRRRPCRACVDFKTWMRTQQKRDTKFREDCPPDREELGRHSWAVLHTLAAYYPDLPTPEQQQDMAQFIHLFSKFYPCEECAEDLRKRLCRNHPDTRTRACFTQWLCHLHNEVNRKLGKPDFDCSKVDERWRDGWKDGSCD
# NS3 helicase inh: inhibitors of HCV NS3 helicase, primary screen, biochemical, Cy5 molecular beacon fluorescence; Hepatitis C virus NS3 helicase; NS3 helicase DNA unwinding; inhibition, % at 10.9 µM; 290,000 tested, 0.56% active;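 active = inhibition above the mean of all tested compounds plus 3 SD, set per campaign, cut at about 35% in these data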;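 note: 0% = DMSO wells and 100% = thioflavine S control wells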
#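 Measured by: Cy5 fluorescence, 0 and 60 min reads / Assay system: NS3 helicase fragment of HCV / Control set: low DMSO, high thioflavine S at 110 µM / Times: 1 h reaction at 25 °C, ATP-initiated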
# core dimer inh: inhibitors of HCV core protein dimerization, primary screen, biochemical, TR-FRET, high-throughput | TR-FRET GST/Flag-core106 dimerization, 1536-well | inhibition, % at 5 µM | 300,000 tested, 0.33% active | AID 1899, 2009;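 active = inhibition above the mean of all tested compounds plus 3 SD, set per screening campaign, cut at about 45% in these data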
#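 System: GST-tagged and Flag-tagged HCV core protein residues 1-106 / Input: core106 proteins, GST 13.5 nM and Flag 17 nM / Buffer or medium: KF-containing HEPES buffer, pH 7.45, DTT, CHAPS, BSA / Probe or stimulus: Eu-anti-GST and XL665-anti-Flag labelled anti-tag antibodies / Schedule: 4 h, 22.5 °C incubation / Technique: TR-FRET 671 and 617 nm emission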
# PfM18AAP inh: PfM18AAP inhibitors, malaria aminopeptidase, primary screen, biochemical, QFRET, recombinant enzyme. M18 aspartyl aminopeptidase (Plasmodium falciparum 3D7). H-Glu-NHMec fluorogenic cleavage. inhibition, % at 7.35 µM. 290,000 tested, 1.2% active. AID 1822, 2009;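 active = inhibition above the campaign mean inhibition over all tested compounds plus 3 SD, cut at about 28% in these data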;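 note: 0% = plate median of test compound wells and 100% = 2 mM ZnCl2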
# Starred values were filed as active, the others as inactive; . = no result shown.
SMILES,ZTA DNA inh,EBNA-1 inh,ALR H2O2 inh,NS3 helicase inh,core dimer inh,PfM18AAP inh
O=C(CSc1nc(O)c(Cc2ccccc2)c(=O)[nH]1)Nc1ccccc1,-12,2,99*,0,-2,6
Cc1nn2c(=S)[nH]nc2[nH]c1=O,-3,-8,95*,-10,-2,7
CN(C)c1ccc(/C=C(\C#N)c2ccccc2)cc1,.,.,.,12,.,-15
Cc1ccc2cn[nH]c2c1N,10,3,85*,-5,-8,22
Oc1ccccc1-c1n[nH]c(=S)n1Cc1ccco1,9,-3,91*,0,-1,-3
CC(=O)Nc1ccc(S(=O)(=O)NC(C)C(=O)NCCc2ccc(F)cc2)cc1 (centres undefined),-2,-7,98*,4,-2,0
CCN1CCN(CCn2c(=S)[nH]c3cc4c(cc3c2=O)OCO4)CC1,-11,1,92*,6,-1,-2
Cn1cnc(C(=O)NCc2ccc(CNC(=O)OC(C)(C)C)cc2)c1C(=O)NCc1ccc(CNC(=O)OC(C)(C)C)cc1,.,.,-1,.,.,.
Cc1cc(C)cc(NC(=O)CC2Oc3ccc(C)cc3NC2=O)c1 (centres undefined),-5,21,9,-23,-5,-1
Cc1ccc(O)c(N=Cc2cc(Cc3ccccc3)cc([N+](=O)[O-])c2O)c1,.,.,.,5,.,20
CCn1c(C)cs/c1=N\C(=S)Nc1ccccc1C,-18,-15,-8,-31,3,3
COc1ccc(NCc2nnc(SCC(=O)Nc3ccccc3OC)o2)cc1,-2,-8,19,-6,1,4
CCOC(=O)[C@H]1[C@H]2COc3ccc(OC)cc3[C@@H]2N2C(=O)CN(CC3CCCO3)C(=O)[C@@]12C (some centres undefined),-4,.,0,.,.,.
COc1ccc(C(C)NC(=O)Cc2cccs2)cc1OC (centres undefined),1,-8,-10,9,1,-2
COc1cc(/C=C/C(=O)OCC(=O)N2CCC(C)CC2)ccc1O,6,0,99*,.,1,.
Cn1c(CNC(=O)c2ccc3c(c2)OCO3)nnc1SCC(=O)Nc1ccc(F)cc1F,9,0,-11,-2,0,-1
Cc1c(C(=O)OCC2CCCO2)[nH]c2c1C(=O)CC(c1ccco1)C2 (centres undefined),-7,2,-19,18,86*,-2
CN1CCc2c(sc3c2C(=O)NC(c2ccc(-c4ccc(Cl)cc4)o2)N3)C1 (centres undefined),11,0,91*,-5,4,8
CC(C)N1CCC(N2CCN(C3CCCCC3)CC2CCO)CC1 (centres undefined),-9,-3,-3,12,-1,1
O=C(NCCN1CCOCC1)c1cccc(S(=O)(=O)NCc2ccccc2)c1,-12,-4,-1,.,3,.
CCc1ccc(C2C(C#N)=C(N)SC(N)=C2C#N)s1,4,-2,-3,22,53*,15
O=C(C#Cc1ccccc1)Nc1cccc(F)c1,-1,-15,97*,-12,-5,24
COc1ccc(NC2CS(=O)(=O)CC2NCc2ccco2)cc1 (centres undefined),7,-2,99*,11,6,8
CN(CC(=O)Nc1cccc(F)c1)C(=O)COc1cccc2c1OC(C)(C)C2,9,2,5,-3,-10,3
Cc1ccccc1SCC(=O)OCC(=O)Nc1ccc(N(C)C)cc1,-1,0,99*,-6,-10,-10
SMILES,ZTA DNA inh,EBNA-1 inh,ALR H2O2 inh,NS3 helicase inh,core dimer inh,PfM18AAP inh
CCCCNC(=O)CCC(=O)NNc1nc2ccccc2c2nc(C)nn12,12,9,-3,11,-1,25
COc1cccc(/C=C/C(=O)NCc2ccc3c(c2)OCO3)c1,-2,-10,.,-1,-11,0
O=C(N/N=C/c1ccc(O)cc1)c1cc(C23CC4CC(CC(C4)C2)C3)[nH]n1,14,-4,91*,0,7,6
CCc1cccc(NC(=O)Cn2cc(C=O)c3ccccc32)c1,16,-3,.,9,1,2
COc1ccccc1CN1C(=O)[C@@H]2C(CCC(N)=O)NC3(C(=O)Nc4c3ccc(Cl)c4C)[C@@H]2C1=O (some centres undefined),-11,-2,3,1,19,3
CCOC(=O)c1sc(NC(=O)CSc2n[nH]c(-c3ccccc3)n2)c(C#N)c1C,1,-8,.,0,17,20
O=C(Cc1ccc(F)cc1)N1CCN=C1SCc1ccc([N+](=O)[O-])cc1,-7,5,99*,-6,-1,18
Cc1ccc(O)c(-c2cc(C(F)(F)C(F)F)[nH]n2)c1,10,6,98*,-6,-6,3
Cc1ccccc1N=Nc1c(N)n[nH]c1N,.,.,93*,14,.,11
O=C(CCSCc1ccccc1Cl)NCc1ccco1,-25,-6,93*,12,-10,12
Cc1ccc(S(=O)(=O)N2CCN(c3nc(C(C)C)c4c(c3C#N)CC(C)(C)OC4)CC2)cc1,70*,88*,-9,-6,6,-1
COc1cc(CNc2ccc3c(c2)OCCO3)ccc1OCC(N)=O,2,-8,99*,3,-6,-3
C=CCc1cccc(/C=N/n2cnnc2)c1O,-15,7,23,-1,0,30*
CCn1c(SCC(=O)Nc2nncs2)nnc1C(C)NC(=O)c1ccccc1Br (centres undefined),-25,-5,14,30,-13,6
CN(C)c1ccc(CNS(=O)(=O)c2csc(C(N)=O)c2)cc1,-2,-11,93*,10,-6,4
CCOC(=O)c1ccc(NC(=O)CSCCC(=O)O)cc1,-6,7,99*,14,-6,-5
Cc1ccc(N2CCN(C(=O)CNS(=O)(=O)c3ccc(Br)s3)CC2C)cc1 (centres undefined),-5,-1,98*,-6,9,-1
COc1cc(CN2CCN(c3ncccn3)CC2)cc(OC)c1,4,-11,5,11,-2,0
COc1ccc(-c2nn(CCC#N)cc2C(=O)Nc2cccc(C(=O)O)c2)cc1OC,.,.,-4,-3,.,-5
O=[N+]([O-])c1cccc(C=Nc2cccc3ccccc23)c1O,1,-20,11,28,-5,15
O=C1NCCCC2c3c(cc(Br)c(O)c3Br)OC12N1CCOCC1 (centres undefined),-3,5,94*,2,-6,1
O=C(c1ccc2c(c1)OCO2)N1CCN=C1SCc1ccccc1,-8,7,93*,0,0,3
COCCCNC(=O)c1ccc(Cn2c(=O)c3ccccc3n(CC(=O)NCCc3ccc(OC)c(OC)c3)c2=O)cc1,14,7,-14,-5,1,0
O=c1[nH]c(C2CCCN(S(=O)(=O)c3ccccc3)C2)nc2c1nnn2Cc1ccccc1Br (centres undefined),2,0,1,-4,17,4
N#C/C(=N\Nc1ccccc1Cl)C(=O)c1ccccc1,9,6,.,10,0,3
CN(C)/N=C/c1ccc(OC(=O)c2cccc([N+](=O)[O-])c2)cc1,-23,-20,98*,7,4,8
